Experimental data as given in the RNAGym collection of RNA variant scans (doi:10.1126/science.aae0568).
This sample holds only a part of the variants without activity.

B1: tRNA (parent)
chain: GUUCCGUUGGCGUAAUGGUAACGCGUCUCCCUCCUAAGGAGAAGACUGCGGGUUCGAGUCCCGUACGGAACG

Variants of: B1
Test: yeast fitness relative to wild type (ratio to wild type); higher = fitter; tRNA-Arg(CCU), competitive growth, 37 C, YPD
How it was run: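 For this measurement, the tRNA-Arg(CCU) gene was varied by chemical synthesis at a 3% per-site mutation rate across 69 sites, and each variant was placed at the native genomic locus in Saccharomyces cerevisiae. The pooled strains went through a 24-hour competition in YPD at 37°C in six parallel replicates, with amplicons from start and end populations read by 100-nucleotide paired-end sequencing. Darwinian fitness relative to wild type followed from the change in each genotype's frequency. Genotypes needed ≥ 100 starting reads, and estimates < 0.5 were set to 0.5.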

**Q.** Which yeast fitness does the source give for GUUCCGUUGGCGUAGUGGUAACGCGUCUCCCCCCUAAGGAGAAGACUGCGGGUUCGAGUCCCGUACGGAACG here?
**A.** 0.983

**Q.** For GUUCCGUUGGCGUAUUGGUAACGCGUCUCCCUCCUGAGGAGAAGACUGCGGGUUGAAGUCCCGUACGGAACG, which yeast fitness is on record?
**A.** 0.535

**Q.** Which yeast fitness does the source give for GUUCCGUUGGCGUAUUGGUAACGCGUCUCCCUCCUAAGGGGAAGACUGCGGGUUCGAGUCCCGUUCGGAACG here?
**A.** 0.516

**Q.** With GUUCCGUUGGCGUAGUGGUAACGCGGCUCUCUCCUAAGGAGAAGACUGCGGGUUCGAGUCCCGUACGGAACG as the variant, how does the yeast fitness read?
**A.** ≤ 0.5

**Q.** Which yeast fitness does the source give for GUUCCGUUGGCGUAUUGGUCACGCGUCUCCCUCCUAAGGAGAAGACUGCCGGUUCGAGUCCCGUACGGAACG here?
**A.** ≤ 0.5

**Q.** With GUUCCGUUGGCGUAGUGGUAACGCGUCUCCCUCCAAAGGAGAAGACUGCGGAUUCGAGCCCCGUAAAGAACG as the variant, how does the yeast fitness read?
**A.** ≤ 0.5

**Q.** Which yeast fitness does the source give for GUUCCGUUGGCGUAGUGGUAACGCGUCUCCCUCCUAAGGAGAAGACUGCGGGGUCGAGUCCCGUACGGAACG here?
**A.** 0.61

**Q.** With GUUCCGUUGGCGUAGUGGUAACGCGUCUCCCUCCUAAGGAGAAGACUGCGGGAUCGAGUCCCGUACGGAACG as the variant, how does the yeast fitness read?
**A.** 0.667

**Q.** Which yeast fitness does the source give for GUUCCGUUGGCGUAUUGGUAACGCGUCUCCCUCCUGAGGAGAAGACUGCGGGUUCGAGUCCCGUACGGAACG here?
**A.** 0.665

**Q.** With GUUCCGUUGGCGUAUUGGUCACGCGUCUCCCUCAUAAGGAGAAGACUGCGGGUUCGAGUCCCGUACGCAACG as the variant, how does the yeast fitness read?
**A.** ≤ 0.5

**Q.** With GUUCCGUUGGCGUAGUGGUAACGCGUCGCCCUCCUAAGGAGUAGACUACGGGUUCGAGUCUCGUACGGAACG as the variant, how does the yeast fitness read?
**A.** ≤ 0.5

**Q.** Which yeast fitness does the source give for GUUCCGUUGGCGUAUUGGUCACACGUCUCCCUCCUAAGGAGAAGACUGCCGGUUCGAGUCCCAUACGGAACG here?
**A.** ≤ 0.5

**Q.** With GUUCCGUUGGCGUAGUGGUAACGCGUCUCCCUCCUAAGGAGAAGACUGCGGGUACGAGUCCUGUACGGAACG as the variant, how does the yeast fitness read?
**A.** ≤ 0.5

**Q.** With GUUCCGUUGGCGUAUUGGUAGCGUGUCUCCCUUCUAAGGCGACGACUGUGGGUUUGAGUCUCGUACGGAACG as the variant, how does the yeast fitness read?
**A.** ≤ 0.5

**Q.** Which yeast fitness does the source give for GUUCCGUUGGCGUAUUGGUAACGCGUCUCCCUCCUAAGGUGAAGACUGUGGGUUCGAGUCCCGUACGGAACG here?
**A.** 0.599

**Q.** For GUUCCGUUGGCGUAUUGGUAGCGCGUCUCCCUCCUAAGGAGAAGACUGCGGGUUCGAGUCCCGUACGGAACG, which yeast fitness is on record?
**A.** 0.785

**Q.** For GUUCCGUUGGCGUAUUGGUACCGCGUCUACCACCUAAGGAGAAGACUGCGGGUUCGAGUCCCGUACGGAACG, which yeast fitness is on record?
**A.** 0.728

**Q.** For GUUCCGUUGGCGUAGUGGUAACGCGUCGCCCUCCUAAGGAGUAGACUACGGGUUCGAGUCCCGUACGGAACG, which yeast fitness is on record?
**A.** ≤ 0.5

**Q.** With GUUCCGUUGGCGUAUUGGUAACGCGUCUCCCUCCUGUGGAGAAGACUGCGGGUUCGAGUCCCGUUCGGAACG as the variant, how does the yeast fitness read?
**A.** ≤ 0.5

**Q.** For GUUCCGUUGGCGUAUUGGUAACGCGUCUCCCUCCUCAGGUGAAGACUGCGGGUUCGAGUCCCGUUCGGAACG, which yeast fitness is on record?
**A.** ≤ 0.5

**Q.** For GUUCCGUUGGCGUAGUGGUAACGCGUCCCCCUCCUACGGAGAAGACUGCGGGUUCGAGUCCCGUACGGAACG, which yeast fitness is on record?
**A.** ≤ 0.5

**Q.** With GUUCCGUUGGCGUAGUGGUAACGCGUCACCCUCGUAAGGAGAAGAAUGCGGGUUCGAGUCCCGUACGGGACG as the variant, how does the yeast fitness read?
**A.** ≤ 0.5

**Q.** Which yeast fitness does the source give for GUUCCGUUGGCGUAGUGGUAACGCGGCUCCCUCCUAAGGAGAAGACUGCGGGUUCGAGUCCCGUCCGGAACG here?
**A.** 0.632

**Q.** With GUUCCGUUGGCGUAGUGGUAACGCGUCUCCCUCCUAAGGAGAAGACUGCGGGUCGGAGUCGCGUUCGGAACG as the variant, how does the yeast fitness read?
**A.** ≤ 0.5

**Q.** For GUUCCGUUGGCGUAGUGGUAACGCGUCUCCCACCUAAAGAGAAGACUGCGGGUUCGAGUCCCGUACGGAACG, which yeast fitness is on record?
**A.** 0.525

**Q.** For GUUCCGUUGGCGUAUUGGUGACGCGUCUCCCUCCUAAGGACAAGACUGCGGGUUCGAGUUCCGUACAGAACG, which yeast fitness is on record?
**A.** ≤ 0.5

**Q.** Which yeast fitness does the source give for GUUCCGUUGGCGUAUUGGUCACACGUCUCCCUCCUAAGGAGAAGACUGCCGGUUCGAGUCCCGUACGGAACG here?
**A.** 0.577

**Q.** Which yeast fitness does the source give for GUUCCGUUGGCGUAUUGGUGACGCGUCUCCCUCCUAAGGAGAAGUCUGCGGGUUCGAGUCCCGUACGGAACG here?
**A.** ≤ 0.5

**Q.** With GUUCCGUUGGCGUAUUGGUCACGCGUCUCCCGCCUAAGGAGAAGACUGCGGGUUCGAGUCCCGUACGGAACG as the variant, how does the yeast fitness read?
**A.** ≤ 0.5

**Q.** Which yeast fitness does the source give for GUUCCGUUGGCGUAUUGGUGACGCGUCUCCCUCCUAAGGAGAAGACUGCGGGUUCGAGUCCCCUACGGAACG here?
**A.** 0.555

**Q.** With GUUCCGUUGGCGUAGUGGUAACGCGUCUCCCUCCUAAGGAGAAGACGGCGGGUUCGAGUCCCGUACGGCACG as the variant, how does the yeast fitness read?
**A.** ≤ 0.5

**Q.** With GUUCCGUUGGCGUAGUGGUAACGCGUCUCCCUCCUAAGGAGAAGACGGCGGGUUCAAGUCCCGUACGGAACG as the variant, how does the yeast fitness read?
**A.** ≤ 0.5

**Q.** For GUUCCGUUGGCGUAGUGGUAACGCGUCUCCCACCUAAAGAGAAGACUGCGGAUUCGAGUCCCGUAUGGAACG, which yeast fitness is on record?
**A.** ≤ 0.5

**Q.** Which yeast fitness does the source give for GUUCCGUUGGCGUAUUGGUAACGCGUCUCCCUCCUAUGGAGAAGACUGGGGGUUCGAGUCCCGUGCGGAACG here?
**A.** ≤ 0.5

**Q.** Which yeast fitness does the source give for GUUCCGUUGGCGUAGUGGUAACGCGUCCCCCUCCAAAAGAGAAGAGUGCGGGUUCGAGUCCUGUACGGAACG here?
**A.** 0.718

**Q.** Which yeast fitness does the source give for GUUCCGUUGGCGUAUUGGUACCGCGUCUCCCUCCUAAGGAGAAGACUGCGGAUUCGAGUCCCGUACGGAACG here?
**A.** ≤ 0.5

**Q.** Which yeast fitness does the source give for GUUCCGUUGGCGUAUUGGUAACGCGUCUCCCUCCUUAGGAGAAGACUCCGGGUUCGAGUCCCGUAUGGAACG here?
**A.** ≤ 0.5
